Sampled rows, rich in hits. Any-hit rate of the full collection: about 2.4%.
bCat nuc transl – modulators of beta-catenin nuclear translocation, primary screen, imaging, HeLa cells, immunofluorescence, high-content; nuclear translocation activity, % at 5 µM; hit rate 0.3% among 190,000; AID 1665, 2009;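 active means nuclear translocation activity above 50% at 5 µM, with a well cell count of 50 or more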;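 further: per-cell ratio of nuclear to cytoplasmic median beta-catenin stain intensity; plate controls were DMSO negative control for no effect and GSK-3 inhibitor IX positive control for full effect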
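Test system: HeLa cells, endogenous beta-catenin; Compound: single 5 µM dose plus 0.02–20 µM confirmation series; Times: compound exposure 24 h at 37°C; Signal: fluorescence imaging of beta-catenin antibody stain plus DAPI; Read-out: % activation, nuclear-to-cytoplasmic median beta-catenin signal ratio per cell.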
STAT3 act – IL-6 driven STAT3 reporter potentiators, primary screen, U3A cells, luciferase, luminescence, MLSCN library. hit rate 0.91% among 190,000. IL-6 STAT3-luciferase reporter; 100% = signal with IL-6 EC80 alone. activation (% of control), % at 5.6 µM;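 active means activation above the screen-wide mean of compound activation plus 3 SD, cut at about 130% in these data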;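 further: 0% = background luminescence of wells with medium and substrate only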
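System – human U3A cells carrying STAT3-luciferase construct · Probe or stimulus – Interleukin-6, 33 ng/mL · Schedule – compound 1 h, then IL-6 6 h at 37 °C · Signal – luminescence from STAT3-driven luciferase reporter · Evaluation – percent of IL-6-only median luminescence · Benchmarks – IL-6-only high control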
MT stabilizer – microtubule stabilizers in HeLa cells, primary screen, imaging, high-content imaging. HeLa tubulin immunostaining HCS, 24 h; share of cells brighter than vehicle mean+2SD. % tubulin-high responders, % at 10 µM. hit rate 0.83% among 200,000. AID 2205, 2009;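 active means plate Z-score above 3 for both tubulin-high and condensed-nucleus cell shares, with cell loss under 80%, at 10 µM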;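 further: anti alpha tubulin signal scored within the nucleus-defined area of each cell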
STAT3 inh-1 – IL-6 driven STAT3 reporter inhibitors, primary screen, U3A cells, luciferase, luminescence, MLSCN library. IL-6 STAT3-luciferase reporter; host cell line lacks STAT1. inhibition, % at 5.5 µM. hit rate 0.89% among 190,000;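 active means inhibition above the mean inhibition across all screened compounds plus 3 SD, cut at about 44% in these data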;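 further: 0% = DMSO only wells and 100% = 100 µM nifuroxazide control wells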
STAT1 blocker – STAT1 signaling inhibitors, primary screen, cell-based, HTS, luciferase reporter; NIH 3T3 STAT1-luciferase reporter, IFN-gamma, luminescence; inhibition, % at 5.5 µM; hit rate 0.35% among 200,000; AID 920, 2007;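 active means inhibition above a set limit, the mean inhibition across all tested compounds plus 3 SD, cut at about 34% in these data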;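 further: 0% = IFN-gamma with DMSO and 100% = IFN-gamma with 300 µM nifuroxazide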
STAT3 inh-2 – STAT3 reporter inhibitors, retest of hits, confirmation, U3A cells, luciferase, luminescence; IL-6 STAT3 luciferase reporter; cell line lacks STAT1; shares compounds with STAT3 inh-1; hit rate 45% among 1,200; AID 1265, 2008; inhibition, % at 5.7 µM;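 active means inhibition above the hit cutoff computed for the primary STAT3 screen, cut at about 44% in these data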;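 further: 0% = IL-6 plus DMSO and 100% = IL-6 plus nifuroxazide control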
NFkB inh 2 – NF-kB reporter inhibitors in human cells, confirmation, counter-screen for STAT3 inhibitor project, cell-based, HEK293T, luciferase, TNF-alpha stimulus. shares compounds with STAT3 inh-1. TNF-alpha induced. inhibition, % at 5.7 µM. hit rate 36% among 1,200;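 active means inhibition above the mean of solvent-only control wells plus 3 SD, cutoff set per campaign, cut at about 13% in these data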;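 further: 0% = TNF-alpha with DMSO and 100% = TNF-alpha with MG high control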
STAT1 inh 2 – STAT1 reporter inhibitors, IFN-gamma induced, confirmation, counter-screen for STAT3 inhibitor project, cell-based, NIH 3T3, luciferase luminescence; shares compounds with STAT3 inh-1; NIH 3T3 STAT1-luciferase reporter; inhibition, % at 5.7 µM; hit rate 27% among 1,200; AID 1317, 2008;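 active means inhibition above the mean plus 3 SD of solvent-only control wells, limit set per screening run, cut at about 16% in these data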;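 further: 0% = DMSO with IFN-gamma and 100% = nifuroxazide control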
Starred values were filed as active, the others as inactive; . = no result given.

SMILES	bCat nuc transl	STAT3 act	MT stabilizer	STAT3 inh-1	STAT1 blocker	STAT3 inh-2	NFkB inh 2	STAT1 inh 2
COc1ccc(C)cc1-n1nnnc1SCn1nnc2ccccc2c1=O	-0.8	59.0	1.8	53.7*	25.3	43.7*	7.0	15.9
CCN(CC)S(=O)(=O)c1ccc(Oc2ccc(S(=O)(=O)N(CC)CC)cc2)cc1	-13.3	35.5	1.7	77.7*	27.7	67.5*	27.2*	25.8*
OCCC1CN(C2CCN(c3ccccc3F)CC2)CCN1Cc1ccccc1 (stereo unspecified)	1.9	94.4	6.5	11.4	-0.9	.	.	.
CC(C)C(=O)Nc1ccc(-c2nc3cccnc3o2)cc1	0.5	61.0	2.6	47.9*	-51.3	14.7	-34.1	-89.5
COc1cc(C2C(C#N)=C(N)N(Nc3ccccc3)C3=C2C(=O)CC(C)(C)C3)ccc1OCc1ccccc1 (stereo unspecified)	5.6	104.4	2.9	1.0	1.9	.	.	.
COc1ccc(NC(=S)Nc2cccc(S(=O)(=O)N3CCCCC3)c2)cc1	.	108.0	3.1	-9.6	-7.0	.	.	.
Cc1ccc2c(c1)C(N1CCCC1=O)CC(c1ccco1)N2 (stereo unspecified)	-5.5	43.0	3.8	69.7*	17.8	37.6	-2.3	-40.8
CS(=O)(=O)N1CCc2cc(S(=O)(=O)NCCNS(=O)(=O)c3ccc4c(c3)CCN4S(C)(=O)=O)ccc21	1.9	106.8	1.3	-2.7	3.0	.	.	.
Cc1ccc(-c2c[nH]c(=S)n2-c2ccccc2F)cc1	-1.8	95.6	5.3	12.5	-1.4	.	.	.
O=C(CN1C(=O)C(c2ccc(F)cc2)=NC12CCCC2)Nc1ccc(F)cc1	-1.0	54.2	2.9	57.6*	22.6	54.1*	13.8*	21.7*
COC(=O)c1ccc(NC(=O)Nc2ccccc2F)cc1	0.3	63.5	3.6	47.8*	-13.9	21.1	-32.7	-107.0
COc1cc(/C=C/c2nnc3c4ccccc4ncn23)cc(OC)c1OC	0.2	103.4	1.7	-5.5	12.3	.	.	.
CC(C)=NOc1nc(N(C)C)nc(N(C)C)n1	2.7	106.5	5.3	-6.5	-7.2	.	.	.
COc1ccc(OCC(=O)NC(=S)Nc2ccccc2F)cc1	-4.6	107.2	3.2	-5.9	-2.6	.	.	.
Cc1ccc2nc(-c3ccc(NC(=O)COC(=O)c4ccc(=O)[nH]c4)cc3)sc2c1	1.0	53.1	4.0	56.2*	-39.6	10.6	-20.8	-82.3
CCOC(=O)c1sc(NC(=O)c2cc3c(s2)CCC(C)C3)nc1C (stereo unspecified)	.	53.9	2.2	55.7*	2.3	-7.2	-9.3	-43.1
COCCNC(=O)c1cc2c(=O)n(C)c3ccccc3c2n1C	.	97.2	4.6	11.8	8.5	.	.	.
CCC(=O)Oc1ccc(-c2nc(-c3cccnc3)no2)cc1	-1.9	62.0	7.9	45.9*	-19.5	25.2	-15.6	-39.3
CC(=O)Nc1ccc(N(C(=O)CNC(=O)c2ccco2)C(C(=O)NCc2ccco2)c2ccccc2F)cc1 (stereo unspecified)	0.2	85.7	2.5	20.6	1.8	.	.	.
Cn1c(SCC(=O)NNC(=O)c2ccc(Cl)cc2)nnc1-c1cccnc1	-2.2	107.5	2.1	-3.6	6.9	.	.	.
O=C(Nc1ccccc1C(=O)NC(Cc1ccc(O)cc1)C(=O)O)c1ccccc1 (stereo unspecified)	0.4	94.8	1.4	14.6	0.3	.	.	.
COc1ccc(CN2CCC(CO)(CCOc3ccccc3)CC2)cc1C	0.1	107.0	3.8	4.2	-0.2	.	.	.
O=C(Nc1ccc(-c2nc3ccccc3s2)cc1)c1cc(-n2cnnc2)ccc1Cl	13.7	53.3	2.6	62.0*	3.6	32.8	-1.9	-9.6
COC(=O)Oc1ccc(/C=N/NC(=O)CSCc2ccccc2Br)cc1OC	-11.1	54.9	3.8	57.5*	8.9	65.9*	1.6	12.2
CCN(CC)S(=O)(=O)c1cc(C(=O)Nc2ccncc2)ccc1Cl	-1.9	57.4	2.9	56.0*	22.3	33.5	11.5	17.0*
SMILES	bCat nuc transl	STAT3 act	MT stabilizer	STAT3 inh-1	STAT1 blocker	STAT3 inh-2	NFkB inh 2	STAT1 inh 2
Cc1ccc(NC(=O)N2CCc3ccccc32)cc1C	-1.4	49.8	1.6	61.9*	7.3	14.1	-26.4	-142.9
Cc1ccc(-c2cnc3cc(C)nn3c2)cc1	-1.9	43.9	3.1	69.1*	22.1	29.7	-0.2	-56.8
COc1cccc(-c2nc3ccccc3s2)c1	1.0	100.7	1.5	-0.9	-45.2	.	.	.
CC(C)NC(=O)C1CCN(C2CCN(Cc3ccc4cccc(F)c4n3)CC2)CC1	2.2	113.7	4.2	-11.1	-8.8	.	.	.
COc1cc2c(cc1NC(=O)C(C)Sc1nc3ccccc3n1C)oc1ccccc12 (stereo unspecified)	2.2	119.2	2.4	-22.2	3.9	.	.	.
Cc1ccc(S(=O)(=O)Nc2nc3ccccc3s2)cc1	.	102.8	2.5	-6.5	4.6	.	.	.
COc1cc(-c2nc(CN(C)C(C)c3ccncn3)c(C)o2)ccc1F (stereo unspecified)	1.7	103.6	5.9	1.0	-2.5	.	.	.
Nc1ccc(C(=O)OCc2nc3cc4ccccc4cc3[nH]2)cc1	4.6	99.6	6.4	4.2	-16.9	.	.	.
O=C(CSc1nnnn1C1CC2CCC1C2)Nc1ccnc2ccccc12 (stereo unspecified)	3.4	34.4	6.8	81.3*	24.9	88.8*	42.0*	32.5*
N/C(=N\OC(=O)c1cccc(Cl)c1)c1ccccn1	5.7	39.0	2.8	74.2*	24.5	-5.1	-29.2	-86.7
N/C(=N\OC(=O)c1ccc(Cl)cc1)c1ccccn1	-2.0	31.1	2.2	87.1*	3.7	12.0	-30.5	-96.4
Cc1ccc(-c2nnc(SCC(=O)Nc3ccccc3F)o2)cc1	-0.7	59.2	2.7	55.7*	-21.9	33.8	-31.7	-80.8
Cc1ccc(NC2=CC(=O)C(=O)c3ccccc32)cc1	.	105.0	4.0	-1.6	-22.4	.	.	.
O=C(/C=C/Nc1ccc(F)cc1F)c1cccs1	1.9	43.6	7.1	66.3*	1.4	53.8*	54.8*	33.3*
O=C(NCCCN1CCOCC1)c1ccc(Br)cc1	-1.2	56.3	4.4	52.9*	-5.8	4.7	-8.1	-13.2
CCOc1ccc(-c2nnc(SCC(=O)Nc3cc(C)on3)o2)cc1	-1.4	62.1	3.4	49.3*	-2.6	42.1	16.0*	13.6
Fc1ccc(-c2nc3n(n2)Cc2ccccc2-3)cc1	.	116.7	2.6	-14.8	-14.7	.	.	.
